Experimental findings from ChEMBL document CHEMBL1148521, “Synthesis, antitumor activity, and mechanism of action of benzo[a]pyrano[3,2-h]acridin-7-one analogues of acronycine” (J Med Chem, 2006) are described below.

The structures appear in SMILES notation. Activity calls are given as the source filed them. The rule behind the calls is not given here.

Assay [1] has as its system L1210. The assay can be described thus: Antiproliferative activity against mouse L1210 cell line by MTT assay. Type of assay: functional, cell-based. In outline: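 L1210 cells cultured in RPMI 1640 with 10% fetal calf serum, 2 mM glutamine, penicillin/streptomycin and 10 mM HEPES pH 7.4. Exposed to nine serial drug dilutions in triplicate for 48 h (four doubling times), then read by tetrazolium (MTT) assay. IC50 is the concentration cutting optical density by 50% versus untreated controls; mean of at least three independent experiments.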
Background: Tetrazolium assays rely on reduction of a dye to a coloured formazan, in cell work by metabolically active cells.

A further assay has as its system Nucleic Acid. The assay can be described thus: Alkylation of DNA at 50 uM by gel shift assay. Type of assay: nucleic-acid assay. In outline:
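Radiolabeled 117-bp pBS DNA fragment (EcoRI/PvuII cut, 3′-end-labeled at EcoRI site with [³²P]dATP, gel-purified) incubated with drug at 50 µM in 1 mM Na cacodylate pH 7.0, dark, room temperature, 2 h or 24 h. Resolved on native polyacrylamide gel in TBE; bound versus free DNA scored as strong, weak or no alkylation.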
A general note: Mobility shift assays separate free from complexed probe on a gel.

Assay [2] relates to L1210. Put plainly: Cell cycle arrest in L1210 cell line by accumulation at S phase at 5 uM after 21 hrs. Type of assay: functional, Mus musculus. In outline: (§1)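 L1210 cells at 5 × 10⁵ cells/mL treated 21 h with various drug concentrations. Then ethanol-fixed (70%), washed, and stained 30 min at 20 °C in PBS with 100 µg/mL RNase and 50 µg/mL propidium iodide. Flow cytometry on 10 000 cells per sample. Highest percentage of S-phase cells reported with the concentration giving it.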

Another assay concerns KB 3-1. The assay can be described thus: Antiproliferative activity against human KB-3-1 cell line by MTT assay. Type of assay: functional, cell-based. In outline:
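KB-3-1 cells grown in DMEM with 10% fetal calf serum, 2 mM glutamine, penicillin/streptomycin and 10 mM HEPES pH 7.4. Microculture tetrazolium assay: nine serial drug dilutions in triplicate for 96 h (four doubling times). IC50 is the concentration halving optical density relative to untreated controls; mean of at least three separate experiments.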

Assay [3] deals with L1210. The assay can be described thus: Cell cycle arrest in L1210 cell line by accumulation at S phase at 10 uM after 21 hrs. It is filed as functional, Mus musculus. In outline: as §1
Assay [4] has as its system L1210. The assay can be described thus: Cell cycle arrest in L1210 cell line by accumulation at S phase after 21 hrs. It is filed as functional, cell-based. Conditions: Mus musculus. In outline: as §1
Assay [5] relates to L1210. The assay can be described thus: Cell cycle arrest in L1210 cell line by accumulation at S phase at 2.5 uM after 21 hrs. Type of assay: functional, Mus musculus. In outline: as §1
Another assay concerns MC-38. Put plainly: Antiproliferative activity against mouse C38 cell line implanted in B6D2F1 mouse at 4 mg/kg, iv. It is filed as functional.
In assay [6] the test system is L1210. The assay can be described thus: Cell cycle arrest in L1210 cell line by accumulation at S phase at 0.25 uM after 21 hrs. Type of assay: functional, Mus musculus. A digest of the protocol:
as §1

Usually IC50 stands for the concentration that gives 50% inhibition. High values mean a need for much substance, low ones inhibition by little substance. Regarding `C=CCCC(=O)O[C@@H]1[C@H](OC(C)=O)c2c(cc(OC)c3c(=O)c4c5ccccc5ccc4n(C)c23)OC1(C)C` (racemic), the IC50 with L1210 [1] worked out at 700 nM; in the assay with KB 3-1, 100 nM. For the same molecule, the result with Nucleic Acid was Active. The molecule also gave an Activity in the assay on L1210 [2] of 78%.
On to `COc1cc2c(c3c1c(=O)c1c4ccccc4ccc1n3C)[C@@H](O)[C@@H](O)C(C)(C)O2` (racemic), for which the IC50 in the assay with L1210 [1] came out at 49000 nM; in the assay with KB 3-1, 32000 nM. In addition, the outcome with Nucleic Acid was inactive.
Consider `COc1cc2c(c3c1c(=O)c1c4ccccc4ccc1n3C)[C@@H](O)[C@@H](OC(=O)N(C)C)C(C)(C)O2` (racemic), for which the IC50 in the assay on L1210 [1] came out at 500 nM; in the assay with KB 3-1, 100 nM. In the assay with L1210 [3], this molecule registered an Activity of 73%. Further, the result in the assay on Nucleic Acid was Active.
For the molecule `COc1cc2c(c3nc4ccc5ccccc5c4c(OC)c13)[C@@H](OC(C)=O)[C@@H](OC(C)=O)C(C)(C)O2` (racemic), the IC50 amounted to 8000 nM in the assay on L1210 [1] and 7200 nM in the assay with KB 3-1. The result in the assay with Nucleic Acid was inactive.
Take `COc1cc2c(c3c1c(=O)c1c4ccccc4ccc1n3C)C=CC(C)(C)O2` [BENZO[A]ACRONYCINE]: the IC50 in the assay with L1210 [1] came out at 2500 nM; in the assay on KB 3-1 it was 8600 nM. Further, the outcome in the assay with L1210 [4] was inactive.
For the molecule `COc1cc2c(c3c1c(=O)c1cc4ccccc4cc1n3C)[C@@H](OC(C)=O)[C@@H](OC(C)=O)C(C)(C)O2` (racemic), the concentration for half-maximal inhibition (IC50) in the assay on L1210 [1] is 700 nM; in the assay on KB 3-1, 100 nM. The result with Nucleic Acid was Active. The molecule further registered an Activity in the assay with L1210 [2] of 73%.
Consider `COc1cc2c(c3c1c(=O)c1ccccc1n3C)C=CC(C)(C)O2` [ACRONINE], for which the values for the IC50 with L1210 [1] and in the assay with KB 3-1 were 23000 nM and 3700 nM, respectively.
Regarding `CCC(=O)O[C@@H]1[C@H](O)c2c(cc(OC)c3c(=O)c4c5ccccc5ccc4n(C)c23)OC1(C)C` (racemic), the IC50 with L1210 [1] amounted to 500 nM; in the assay on KB 3-1, 100 nM. Besides, the result in the assay on Nucleic Acid was Active. The molecule further gave an Activity in the assay with L1210 [2] of 69%.
On to `COc1cc2c(c3c1c(=O)c1c4ccccc4ccc1n3C)[C@@H](OC(C)=O)[C@@H](OC(=O)CC(C)C)C(C)(C)O2` (racemic), for which the IC50 with L1210 [1] amounted to 800 nM; in the assay on KB 3-1, 100 nM. The outcome in the assay with Nucleic Acid was Active. The molecule further came in with an Activity in the assay with L1210 [2] of 76%.
With `C=CCCC(=O)O[C@@H]1c2c(cc(OC)c3c(=O)c4c5ccccc5ccc4n(C)c23)OC(C)(C)[C@@H]1OC(=O)CCC=C` (racemic), the IC50 stood at 500 nM with L1210 [1] and 130 nM with KB 3-1. The Activity in the assay on L1210 [3] stood at 66%. The result with Nucleic Acid was Active.
Regarding `COc1cc2c(c3nc4ccc5ccccc5c4c(OC)c13)C=CC(C)(C)O2`, the half-inhibitory concentration (IC50) in the assay on L1210 [1] is 28000 nM; in the assay with KB 3-1 it was 33000 nM.
Consider `COc1cc2c(c3c1c(=O)c1c4ccccc4ccc1n3C)[C@@H](O)[C@@H](OC(C)=O)C(C)(C)O2` (racemic), for which the IC50 in the assay with L1210 [1] came to 700 nM; in the assay on KB 3-1, 200 nM. Further, in the assay on Nucleic Acid, the result was Active. This molecule returned an Activity in the assay with L1210 [2] of 76%.
Turning to `COc1cc2c(c3c1c(=O)c1c4ccccc4ccc1n3C)C(=O)[C@@H](OC(C)=O)C(C)(C)O2`, the IC50 in the assay with L1210 [1] amounted to 2000 nM; in the assay on KB 3-1, 6300 nM. Moreover, in the assay with Nucleic Acid, the result was inactive.
Regarding `CCC(=O)O[C@@H]1c2c(cc(OC)c3c(=O)c4c5ccccc5ccc4n(C)c23)OC(C)(C)[C@@H]1OC(=O)CC` (racemic), the figures for the IC50 in the assay with L1210 [1] and with KB 3-1 were 500 nM and 100 nM, respectively. Moreover, in the assay on Nucleic Acid, the result was Active. In the assay with L1210 [2], this molecule came in with an Activity of 70%.
On to `COc1cc2c(c3c1c(=O)c1c4ccccc4ccc1n3C)[C@@H](O)[C@@H](OC(=O)c1ccccc1)C(C)(C)O2` (racemic), for which the IC50 was 800 nM in the assay with L1210 [1] and 300 nM in the assay on KB 3-1. In addition, in the assay with Nucleic Acid, the outcome was Active. Also, the Activity in the assay on L1210 [5] turned out to be 73%.
With `COc1cc2c(c3c1c(=O)c1c4ccccc4ccc1n3C)[C@@H](O)[C@@H](OC(=O)CC(C)C)C(C)(C)O2` (racemic), the IC50 stood at 1000 nM with L1210 [1] and 200 nM in the assay with KB 3-1. Further, in the assay with Nucleic Acid, the outcome was Active. The Activity with L1210 [2] is 73%.
Take `CCN(CC)C(=O)O[C@@H]1c2c(cc(OC)c3c(=O)c4c5ccccc5ccc4n(C)c23)OC(C)(C)[C@@H]1OC(=O)N(CC)CC` (racemic): the IC50 in the assay on L1210 [1] is 900 nM; in the assay with KB 3-1, 800 nM. In the assay with L1210 [3], this molecule yielded an Activity of 43%. For the same molecule, in the assay on Nucleic Acid, the outcome was Active.
On to `COc1cc2c(c3c1c(=O)c1c4ccccc4ccc1n3C)[C@@H](OC(C)=O)[C@@H](OC(C)=O)C(C)(C)O2` (racemic), for which the values for the Activity with MC-38 and in the assay with L1210 [2] were > 80% and 68%, respectively. Further, the IC50 with L1210 [1] is 700 nM; in the assay with KB 3-1, 150 nM. Besides, the result in the assay on Nucleic Acid was Active.
In the case of `COc1cc2c(c3c1c(=O)c1c4ccccc4ccc1n3C)[C@H]1OC(=O)O[C@H]1C(C)(C)O2` (racemic), the IC50 with L1210 [1] stood at 60 nM; in the assay on KB 3-1, 15 nM. Besides, in the assay on Nucleic Acid, the outcome was inactive. The same molecule showed an Activity in the assay with L1210 [6] of 64%.
`COc1cc2c(c3c1c(=O)c1c4ccccc4ccc1n3C)[C@@H](OC(=O)CC(C)C)[C@@H](OC(=O)CC(C)C)C(C)(C)O2` (racemic): the values for the IC50 in the assay on L1210 [1] and with KB 3-1 were 700 nM and 150 nM, respectively. In the assay on L1210 [3], this molecule gave an Activity of 60%. The outcome with Nucleic Acid was Active.
Consider `COc1cc2c(c3nc4ccc5ccccc5c4c(OC)c13)[C@@H](O)[C@@H](O)C(C)(C)O2` (racemic), for which the figures for the IC50 in the assay on L1210 [1] and in the assay on KB 3-1 were 1400 nM and 6300 nM, respectively. Further, the result in the assay on Nucleic Acid was inactive.
In the case of `COc1cc2c(c3nc4ccc5ccccc5c4c(O)c13)C(=O)C(O)C(C)(C)O2` (centres undefined), the IC50 in the assay with L1210 [1] worked out at 500 nM; with KB 3-1, 2000 nM. The outcome with Nucleic Acid and in the assay with L1210 [4] was inactive.
Take `C=CCCC(=O)O[C@@H]1[C@H](O)c2c(cc(OC)c3c(=O)c4c5ccccc5ccc4n(C)c23)OC1(C)C` (racemic): the values for the IC50 with L1210 [1] and in the assay on KB 3-1 were 800 nM and 250 nM, respectively. Moreover, in the assay with Nucleic Acid, the result was inactive. In addition, the Activity in the assay with L1210 [2] is 70%.
